Experimental data reported in PMC5905822 (International Journal of Nanomedicine, 2018).

Legend:
[1] = Plasma pharmacokinetics in rats after intravenous injection; assay type: in vivo, Sprague Dawley (SD) rats
Summary of the method: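 Male SD rats (220–250 g), fasted overnight and randomized (n=6/group), got 6 mg/kg iv of free or lipid-carrier-formulated ester. An automated collector drew blood at 2–300 min, with saline volume replacement. Plasma was prepared cold and stored at −80°C, then extracted with ice-cold acetonitrile plus internal standard, dried under nitrogen and reconstituted in methanol. LC-MS measured the parent ester and its hydrolysed metabolite.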

rat liver microsomes = conditions: cited from earlier work
human liver microsomes = conditions: cited from earlier work

- MRT0–∞ of plasma DBZ ([1]; analyte DBZ, rats, intravenous, 6 mg/kg): 0.149±0.015 H
- Elimination from the blood circulation after injection ([1]; preliminary pharmacokinetic studies in rats): eliminated quickly
SMILES: CC1(C)C2CCC1(C)C(OC(=O)C(O)Cc1ccc(O)c(O)c1)C2 (stereo not shown) [DBZ, 1,7,7-trimethylbicyclo[2.2.1]heptan-2-yl 3-[3,4-dihydroxyphenyl]-2-hydroxy-propanoate]
- Metabolism by the liver microsomal enzymes (rat liver microsomes): metabolized quickly
- Metabolism by the liver microsomal enzymes (human liver microsomes): metabolized quickly
